Each block holds one molecule with its values, some of them ahead of it. Calls of active or inactive are those of the source. The rule behind the calls is not given here.
What was measured:
[1] = target: Histone-lysine N-methyltransferase EZH2 (Mus musculus) (UniProt Q61188); test: Inhibition of EZH2 in mouse MOVAS cells assessed as reduction in H3K27me2 level at 5 uM measured after 24 hrs by Western blot analysis; type: cell-based
In short: (§1)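 Total protein from MOVAS cells extracted in RIPA buffer. 20 μg per lane resolved by SDS-PAGE and transferred to PVDF. Blocked in 5% non-fat milk, primary antibody overnight at 4 °C, then peroxidase-conjugated secondary and chemiluminescence imaging. Normalized to GAPDH or β-actin loading control. n = 4; mean ± SD versus DMSO, two-tailed t-test.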

[2] = target: Histone-lysine N-methyltransferase EZH2 (Mus musculus) (UniProt Q61188); test: Inhibition of EZH2 in mouse MOVAS cells assessed as reduction in H3K27me3 level at 5 uM measured after 24 hrs by Western blot analysis; type: cell-based; in short: as §1
[3] = target: Histone-lysine N-methyltransferase EZH2 (Mus musculus) (UniProt Q61188); test: Inhibition of EZH2 in mouse MOVAS cells assessed as cell injury at 5 uM measured after 48 hrs by LDH release assay; type: cell-based
In short: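 Mouse MOVAS VSMCs exposed to inhibitor for 48 h. Cell injury quantified as percentage of injured cells from released LDH using a cytotoxicity LDH kit. n = 6; mean ± SD versus DMSO, two-tailed t-test.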

[4] = target: Histone-lysine N-methyltransferase EZH2 (Mus musculus) (UniProt Q61188); test: Inhibition of EZH2 in mouse MOVAS cells assessed as reduction in cell number at 5 uM measured at 24 hrs by cell counting method; type: cell-based
In short: (§2)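 MOVAS cells serum-starved 12 h in DMEM/high glucose, then 2×10^5 cells seeded in six-well plates in medium with 10% FBS. Trypsinized at 12, 24, 36 and 48 h and counted by a single blinded observer. Three replicate wells (n = 3); mean ± SD, two-tailed t-test.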

[5] = target: Histone-lysine N-methyltransferase EZH2 (Mus musculus) (UniProt Q61188); test: Inhibition of EZH2 in mouse VSMC cells assessed as reduction in cell count at 5 uM for 24 hrs by light microscopic analysis; type: cell-based; conditions: MOVAS
[6] = target: Histone-lysine N-methyltransferase EZH2 (Mus musculus) (UniProt Q61188); test: Inhibition of EZH2 in mouse MOVAS cells assessed as elevation of LC3-II expression at 5 uM by Western blot analysis; type: cell-based; in short: as §1
[7] = target: Histone-lysine N-methyltransferase EZH2 (Mus musculus) (UniProt Q61188); test: Inhibition of EZH2 in mouse MOVAS cells assessed as elevation of LC3-II expression at 5 uM in presence of chloroquine by Western blot analysis; type: cell-based; in short: as §1
[8] = target: Histone-lysine N-methyltransferase EZH2 (Mus musculus) (UniProt Q61188); test: Inhibition of EZH2 in mouse MOVAS cells assessed as elevation of LC3-II expression at 5 uM in presence of chloroquine and rapamycin by Western blot analysis; type: cell-based; in short: as §1
[9] = target: Histone-lysine N-methyltransferase EZH2 (Mus musculus) (UniProt Q61188); test: Inhibition of EZH2 in mouse MOVAS cells assessed as increase in ATG5 expression at 5 uM measured after 24 hrs by Western blot analysis; type: cell-based; in short: as §1
[10] = target: Histone-lysine N-methyltransferase EZH2 (Mus musculus) (UniProt Q61188); test: Inhibition of EZH2 in mouse MOVAS cells assessed as increase in ATG7 expression at 5 uM measured after 24 hrs by Western blot analysis; type: cell-based; in short: as §1
[11] = target: Histone-lysine N-methyltransferase EZH2 (Mus musculus) (UniProt Q61188); test: Inhibition of EZH2 in mouse MOVAS cells transfected with shATG5 assessed as reduction in cell count at 5 uM measured up to 48 hrs by cell counting method; type: cell-based; in short: as §2
[12] = target: Histone-lysine N-methyltransferase EZH2 (Mus musculus) (UniProt Q61188); test: Inhibition of EZH2 in mouse MOVAS cells transfected with shATG7 assessed as reduction in cell count at 5 uM measured up to 48 hrs by cell counting method; type: cell-based; in short: as §2
[13] = target: Histone-lysine N-methyltransferase EZH2 (Mus musculus) (UniProt Q61188); test: Inhibition of EZH2 in mouse MOVAS cells transfected with shATG5 assessed as reduction in cell count at 5 uM measured after 48 hrs by light microscopy; type: cell-based
In short: (§3)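 Mouse MOVAS VSMCs imaged by light microscopy after 48 h of the indicated treatments (scale bar 200 μm). Lentivirally modified cells were selected with puromycin 2 μg/ml after 48 h infection. Treatments were inhibitor 5 μM, DMSO vehicle, or PD98059 50 μM.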

[14] = target: Histone-lysine N-methyltransferase EZH2 (Mus musculus) (UniProt Q61188); test: Inhibition of EZH2 in mouse MOVAS cells transfected with shATG7 assessed as reduction in cell count at 5 uM measured after 48 hrs by light microscopy; type: cell-based; in short: as §3
[15] = target: Histone-lysine N-methyltransferase EZH2 (Mus musculus) (UniProt Q61188); test: Inhibition of EZH2 in mouse MOVAS cells transfected with shATG5 assessed as increase in LC3-II expression at 5 uM by Western blot analysis; type: cell-based; in short: as §1
[16] = target: Histone-lysine N-methyltransferase EZH2 (Mus musculus) (UniProt Q61188); test: Inhibition of EZH2 in mouse MOVAS cells transfected with shATG7 assessed as increase in LC3-II expression at 5 uM by Western blot analysis; type: cell-based; in short: as §1
[17] = target: Histone-lysine N-methyltransferase EZH2 (Mus musculus) (UniProt Q61188); test: Inhibition of EZH2 in mouse MOVAS cells assessed as effect on AMPKalpha phosphorylation at 5 uM measured after 24 hrs by Western blot analysis; type: cell-based; in short: as §1
[18] = target: Histone-lysine N-methyltransferase EZH2 (Mus musculus) (UniProt Q61188); test: Inhibition of EZH2 in mouse MOVAS cells assessed as effect on mTOR phosphorylation at 5 uM measured after 24 hrs by Western blot analysis; type: cell-based; in short: as §1
[19] = target: Histone-lysine N-methyltransferase EZH2 (Mus musculus) (UniProt Q61188); test: Inhibition of EZH2 in mouse MOVAS cells assessed as effect on S6 phosphorylation at 5 uM measured after 24 hrs by Western blot analysis; type: cell-based; in short: as §1
[20] = target: Histone-lysine N-methyltransferase EZH2 (Mus musculus) (UniProt Q61188); test: Inhibition of EZH2 in mouse MOVAS cells assessed as reduction in AKT phosphorylation at 5 uM measured after 24 hrs by Western blot analysis; type: cell-based; in short: as §1
[21] = target: Histone-lysine N-methyltransferase EZH2 (Mus musculus) (UniProt Q61188); test: Inhibition of EZH2 in mouse MOVAS cells over-expressing AKT assessed as reduction in H3K27me2 level at 5 uM measured after 24 hrs by Western blot analysis; type: cell-based; in short: as §1
[22] = target: Histone-lysine N-methyltransferase EZH2 (Mus musculus) (UniProt Q61188); test: Inhibition of EZH2 in mouse MOVAS cells over-expressing AKT assessed as reduction in H3K27me3 level at 5 uM measured after 24 hrs by Western blot analysis; type: cell-based; in short: as §1
MOVAS [23] = test: Cell cycle arrest in mouse MOVAS cells assessed as effect on G0/G1-phase cell population at 5 uM by flow cytometry; type: functional, cell-based
In short: (§4)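 MOVAS mouse aortic SMCs (about 2–5×10^6) harvested by trypsin, washed twice in PBS, fixed overnight at 4 °C in cold 70% ethanol, then stained 2 h in the dark with RNase A (0.3 mg) and propidium iodide (0.015 mg). Cell-cycle phase distribution read by flow cytometry. Data are mean ± SD, compared by two-tailed t-test.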

MOVAS [24] = test: Cell cycle arrest in mouse MOVAS cells assessed as effect on S-phase cell population at 5 uM by flow cytometry; type: functional, cell-based; in short: as §4
MOVAS [25] = test: Cell cycle arrest in mouse MOVAS cells assessed as effect on G2/M-phase cell population at 5 uM by flow cytometry; type: functional, cell-based; in short: as §4
[26] = Induction of apoptosis in mouse MOVAS cells assessed as early apoptotic cells at 5 uM by flow cytometry; type: functional
In short: (§5)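 Trypsinized MOVAS cells stained with a PE Annexin V apoptosis detection kit and analysed by flow cytometry, which separated early and late apoptotic populations. Mean ± SD; two-tailed Student's t-test.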

[27] = Induction of apoptosis in mouse MOVAS cells assessed as late apoptotic cells at 5 uM by flow cytometry; type: functional; in short: as §5
[28] = target: Histone-lysine N-methyltransferase EZH2 (Mus musculus) (UniProt Q61188); test: Inhibition of EZH2 in mouse MOVAS cells assessed as appearance of double-membraned vacuole containing fragments of cytoplasmic component in presence of rapamycin by transmission electron microscopy; type: cell-based
In short: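 MOVAS cells treated with inhibitor or lentivirus, with rapamycin at 150 nM. Fixed in cold 2.5% glutaraldehyde for 30 min, then further fixed overnight at 4 °C, dehydrated in ethanol and acetone, and embedded in epoxy resin. 60-nm sections stained with uranyl acetate and lead citrate and imaged by TEM for double-membraned autophagic vacuoles.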

[29] = target: Histone-lysine N-methyltransferase EZH2 (Mus musculus) (UniProt Q61188); test: Inhibition of EZH2 in mouse MOVAS cells over-expressing AKT assessed as reduction in cell count at 5 uM by cell counting method; type: cell-based; in short: as §2
[30] = target: Histone-lysine N-methyltransferase EZH2 (Mus musculus) (UniProt Q61188); test: Inhibition of EZH2 in mouse MOVAS cells over-expressing AKT assessed as reduction in cell count at 5 uM by light microscopy; type: cell-based; in short: as §3
[31] = target: Histone-lysine N-methyltransferase EZH2 (Mus musculus) (UniProt Q61188); test: Inhibition of EZH2 in mouse MOVAS cells over-expressing AKT assessed as increase in LC3-II expression at 5 uM measured after 24 hrs by Western blot analysis; type: cell-based; in short: as §1
[32] = target: Histone-lysine N-methyltransferase EZH2 (Mus musculus) (UniProt Q61188); test: Inhibition of EZH2 in mouse MOVAS cells assessed as increase in ERK1/2 phosphorylation at 5 uM measured after 6 hrs by Western blot analysis; type: cell-based; in short: as §1
[33] = target: Histone-lysine N-methyltransferase EZH2 (Mus musculus) (UniProt Q61188); test: Inhibition of EZH2 in mouse MOVAS cells assessed as increase in ERK1/2 phosphorylation at 5 uM measured after 6 hrs in presence of MEK1 inhibitor PD98059 by Western blot analysis; type: cell-based; in short: as §1
[34] = target: Histone-lysine N-methyltransferase EZH2 (Mus musculus) (UniProt Q61188); test: Inhibition of EZH2 in mouse MOVAS cells assessed as reduction in cell count at 5 uM measured after 48 hrs in presence of MEK1 inhibitor PD98059 by cell counting method; type: cell-based; in short: as §2
[35] = target: Histone-lysine N-methyltransferase EZH2 (Mus musculus) (UniProt Q61188); test: Inhibition of EZH2 in mouse MOVAS cells assessed as reduction in cell count at 5 uM measured after 48 hrs in presence of MEK1 inhibitor PD98059 by light microscopy; type: cell-based; in short: as §3
[36] = target: Histone-lysine N-methyltransferase EZH2 (Mus musculus) (UniProt Q61188); test: Inhibition of EZH2 in mouse MOVAS cells assessed as increase in LC3-II accumulation at 5 uM measured after 24 hrs in presence of MEK1 inhibitor PD98059 by Western blot analysis; type: cell-based; in short: as §1
MOVAS [37] = test: Cell cycle arrest in mouse MOVAS cells assessed as effect on G0/G1-phase cell population by flow cytometry; type: functional, cell-based; in short: as §4
MOVAS [38] = test: Cell cycle arrest in mouse MOVAS cells assessed as effect on S-phase cell population by flow cytometry; type: functional, cell-based; in short: as §4
MOVAS [39] = test: Cell cycle arrest in mouse MOVAS cells assessed as effect on G2/M-phase cell population by flow cytometry; type: functional, cell-based; in short: as §4
[40] = Induction of apoptosis in mouse MOVAS cells assessed as early apoptotic cells by flow cytometry; type: functional; in short: as §5
[41] = Induction of apoptosis in mouse MOVAS cells assessed as late apoptotic cells by flow cytometry; type: functional; in short: as §5

Histone-lysine N-methyltransferase EZH2 (Mus musculus), sequence (Q61188 whole entry): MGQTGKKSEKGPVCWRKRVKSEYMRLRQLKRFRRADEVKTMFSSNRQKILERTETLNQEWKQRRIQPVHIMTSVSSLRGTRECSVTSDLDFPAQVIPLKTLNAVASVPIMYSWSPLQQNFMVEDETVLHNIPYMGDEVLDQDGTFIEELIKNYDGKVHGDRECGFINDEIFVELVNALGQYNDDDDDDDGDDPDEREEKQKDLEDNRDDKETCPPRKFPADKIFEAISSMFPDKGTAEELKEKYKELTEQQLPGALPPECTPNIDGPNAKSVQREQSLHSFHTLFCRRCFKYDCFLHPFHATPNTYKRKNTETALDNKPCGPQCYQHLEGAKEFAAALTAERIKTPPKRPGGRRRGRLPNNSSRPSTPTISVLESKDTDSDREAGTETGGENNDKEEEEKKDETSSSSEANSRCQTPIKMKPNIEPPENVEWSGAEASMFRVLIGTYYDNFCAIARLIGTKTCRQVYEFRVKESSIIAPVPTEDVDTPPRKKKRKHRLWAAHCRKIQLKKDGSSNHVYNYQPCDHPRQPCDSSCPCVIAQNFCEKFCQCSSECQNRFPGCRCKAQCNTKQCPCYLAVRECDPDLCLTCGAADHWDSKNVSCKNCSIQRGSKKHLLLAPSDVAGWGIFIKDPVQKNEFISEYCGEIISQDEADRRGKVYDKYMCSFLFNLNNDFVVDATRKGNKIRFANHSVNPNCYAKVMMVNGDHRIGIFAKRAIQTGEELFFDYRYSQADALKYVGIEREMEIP

inhibition [1]: Active
inhibition [2]: Active
inhibition [4]: Active
inhibition [5]: Active
inhibition [6]: Active
inhibition [7]: Active
inhibition [8]: Active
inhibition [9]: Active
inhibition [10]: Active
inhibition [11]: inactive
inhibition [12]: inactive
inhibition [13]: inactive
inhibition [14]: inactive
inhibition [15]: inactive
inhibition [16]: inactive
inhibition [17]: inactive
inhibition [18]: inactive
inhibition [19]: inactive
inhibition [20]: Active
inhibition [21]: Active
inhibition [22]: Active
inhibition [28]: Active
inhibition [29]: Active
inhibition [30]: Active
inhibition [31]: Active
inhibition [32]: Active
inhibition [33]: inactive
inhibition [34]: inactive
inhibition [35]: inactive
inhibition [36]: inactive
Structure (SMILES): CCCc1cc(C)[nH]c(=O)c1CNC(=O)c1cc(-c2ccc(N3CCN(C(C)C)CC3)nc2)cc2c1cnn2C(C)C
inhibition [3]: Active
Activity (MOVAS [23]): inactive
Activity (MOVAS [24]): inactive
Activity (MOVAS [25]): inactive
Activity [26]: 8.67%
Activity [27]: 6.11%

Structure (SMILES): C[S+](C)[O-] [DIMETHYL SULFOXIDE]
Activity (MOVAS [37]): inactive
Activity (MOVAS [38]): inactive
Activity (MOVAS [39]): inactive
Activity [40]: 9.76%
Activity [41]: 5.96%
